Data as given in ChEMBL document CHEMBL1152820, “Plasmid-encoded ACC-4, an extended-spectrum cephalosporinase variant from Escherichia coli” (Antimicrob Agents Chemother, 2007).
Values after ≈ are worked out from the molar mass of the structure shown.

T1: Beta-lactamase ACC-4 (Escherichia coli, UniProt A4ZYU9)
T1 sequence (A4ZYU9 whole entry): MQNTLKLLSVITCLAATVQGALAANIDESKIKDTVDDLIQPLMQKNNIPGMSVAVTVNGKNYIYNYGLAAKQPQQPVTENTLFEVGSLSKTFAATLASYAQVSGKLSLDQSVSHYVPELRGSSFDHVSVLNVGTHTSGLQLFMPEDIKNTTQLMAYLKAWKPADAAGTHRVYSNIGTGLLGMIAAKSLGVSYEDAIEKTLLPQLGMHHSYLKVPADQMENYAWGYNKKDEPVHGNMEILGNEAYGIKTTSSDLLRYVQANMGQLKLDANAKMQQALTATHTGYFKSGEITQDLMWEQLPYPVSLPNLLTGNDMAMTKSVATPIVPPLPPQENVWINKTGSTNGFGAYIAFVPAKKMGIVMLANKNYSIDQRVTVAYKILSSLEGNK

B1: Beta-lactamase ACC-4 (Escherichia coli), A4ZYU9 (protein)
chain: T1 sequence (A4ZYU9 whole entry)

How the values were obtained:
Escherichia coli [1] = assay: Antimicrobial activity against Escherichia coli MC4100 harboring pA-acc4 plasmid by agar dilution technique; type: functional
Escherichia coli [2] = assay: Antimicrobial activity against Escherichia coli MC4100 harboring pA-acc1 plasmid by agar dilution technique; type: functional
Escherichia coli [3] = assay: Antimicrobial activity against Escherichia coli MC4100 harboring pB-acc4 plasmid by agar dilution technique; type: functional
Escherichia coli [4] = assay: Antimicrobial activity against Escherichia coli MC4100 harboring pB-acc1 plasmid by agar dilution technique; type: functional
Beta-lactamase ACC-4 = biological target: T1, Beta-lactamase ACC-4; assay: Inhibition of Escherichia coli beta-lactamase ACC4
Outline: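 ACC-4 from mid-log E. coli(pS18-d): sonicated, ultracentrifuged, Q-Sepharose flowthrough then S-Sepharose (0–0.6 M NaCl gradient, phosphate pH 6.8), >95% pure by SDS-PAGE.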

Escherichia coli [5] = assay: Antimicrobial activity against Escherichia coli MC4100 harboring pACYC184 plasmid by agar dilution technique; type: functional
Escherichia coli [6] = assay: Antimicrobial activity against Escherichia coli MC4100 harboring pBCSK plasmid by agar dilution technique; type: functional
Hafnia alvei [7] = assay: Activity of Hafnia alvei beta-lactamase ACC-1 assessed as nmol of compound hydrolysis per ug of protein
Hafnia alvei [8] = assay: Activity of Hafnia alvei beta-lactamase ACC-1
Hafnia alvei [9] = assay: Ratio of Vmax to Km for Hafnia alvei beta-lactamase ACC-1
[10] = substrate: CC(=O)OCC1=C(C(=O)O)N2C(=O)[C@@H](NC(=O)Cc3cccs3)[C@H]2SC1; assay: (§1) Ratio of Kcat to Km for Escherichia coli beta-lactamase ACC4 by UV spectrophotometry
Outline: (§2)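 ACC-4 purified from E. coli carrying pS18-d, grown to mid-log in broth with 100 μg/ml ampicillin. Sonicated, then Q-Sepharose and S-Sepharose chromatography (NaCl 0 to 0.6 M, phosphate pH 6.8), >95% pure. Substrate hydrolysis at 30°C, pH 7.0, followed by UV spectrophotometry. kcat and Km are means of four independent measurements.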

[11] = substrate: CC(C)(O/N=C(\C(=O)N[C@@H]1C(=O)N2C(C(=O)[O-])=C(C[n+]3ccccc3)CS[C@H]12)c1csc(N)n1)C(=O)O; assay: as §1; outline: as §2
[12] = substrate: CC1(C)S[C@@H]2[C@H](NC(=O)Cc3ccccc3)C(=O)N2[C@H]1C(=O)O; assay: as §1; outline: as §2
[13] = substrate: CCN1CCN(C(=O)N[C@@H](C(=O)N[C@@H]2C(=O)N3[C@@H]2SC(C)(C)[C@@H]3C(=O)O)c2ccccc2)C(=O)C1=O; assay: as §1; outline: as §2
[14] = substrate: CO/N=C(\C(=O)N[C@@H]1C(=O)N2C(C(=O)O)=C(COC(C)=O)CS[C@H]12)c1csc(N)n1; assay: as §1; outline: as §2
[15] = substrate: CO/N=C(\C(=O)N[C@@H]1C(=O)N2C(C(=O)[O-])=C(C[N+]3(C)CCCC3)CS[C@H]12)c1csc(N)n1; assay: as §1; outline: as §2
[16] = substrate: CC(=O)OCC1=C(C(=O)O)N2C(=O)[C@@H](NC(=O)Cc3cccs3)[C@H]2SC1; assay: (§3) Activity of Escherichia coli beta-lactamase ACC4 by UV spectrophotometry; outline: as §2
[17] = substrate: CC(C)(O/N=C(\C(=O)N[C@@H]1C(=O)N2C(C(=O)[O-])=C(C[n+]3ccccc3)CS[C@H]12)c1csc(N)n1)C(=O)O; assay: as §3; outline: as §2
[18] = substrate: CC1(C)S[C@@H]2[C@H](NC(=O)Cc3ccccc3)C(=O)N2[C@H]1C(=O)O; assay: as §3; outline: as §2
[19] = substrate: CCN1CCN(C(=O)N[C@@H](C(=O)N[C@@H]2C(=O)N3[C@@H]2SC(C)(C)[C@@H]3C(=O)O)c2ccccc2)C(=O)C1=O; assay: as §3; outline: as §2
[20] = substrate: CO/N=C(\C(=O)N[C@@H]1C(=O)N2C(C(=O)O)=C(COC(C)=O)CS[C@H]12)c1csc(N)n1; assay: as §3; outline: as §2
[21] = substrate: CO/N=C(\C(=O)N[C@@H]1C(=O)N2C(C(=O)[O-])=C(C[N+]3(C)CCCC3)CS[C@H]12)c1csc(N)n1; assay: as §3; outline: as §2
[22] = substrate: CO[C@@]1(NC(=O)Cc2cccs2)C(=O)N2C(C(=O)O)=C(COC(N)=O)CS[C@@H]21; assay: as §3; outline: as §2

Row | Molecule | MIC (Escherichia coli [1]) | MIC (Escherichia coli [2]) | MIC (Escherichia coli [3]) | MIC (Escherichia coli [4]) | MIC (Escherichia coli [5]) | MIC (Escherichia coli [6]) | other results
1 | CO/N=C(\C(=O)N[C@@H]1C(=O)N2C(C(=O)[O-])=C(C[N+]3(C)CCCC3)CS[C@H]12)c1csc(N)n1 | 0.12 µg/mL (≈ 0.25 µM) | 0.12 µg/mL (≈ 0.25 µM) | 0.25 µg/mL (≈ 0.52 µM) | 0.12 µg/mL (≈ 0.25 µM) |  |  | 
2 | C[C@]1(/C=C\C#N)[C@H](C(=O)O)N2C(=O)C[C@H]2S1(=O)=O |  |  |  |  |  |  | IC50 (Beta-lactamase ACC-4): 10300 nM
3 | CC1(C)S[C@@H]2[C@H](NC(=O)[C@H](N)c3ccc(O)cc3)C(=O)N2[C@H]1C(=O)O [AMOXICILLIN] | > 512 µg/mL | > 512 µg/mL | > 512 µg/mL | > 512 µg/mL | 4 µg/mL (≈ 10.9 µM) | 4 µg/mL (≈ 10.9 µM) | 
4 | C[C@H]1[C@H](NC(=O)/C(=N\OC(C)(C)C(=O)O)c2csc(N)n2)C(=O)N1S(=O)(=O)O [AZTREONAM] | 2 µg/mL (≈ 4.59 µM) | 0.5 µg/mL (≈ 1.15 µM) | 2 µg/mL (≈ 4.59 µM) | 1 µg/mL (≈ 2.3 µM) |  |  | IC50 (Beta-lactamase ACC-4): 32 nM
5 | N[C@@H](C(=O)N[C@@H]1C(=O)N2C(C(=O)O)=C(Cl)CS[C@H]12)c1ccccc1 [CEFACLOR ANHYDROUS] | > 512 µg/mL | > 512 µg/mL | > 512 µg/mL | > 512 µg/mL | 2 µg/mL (≈ 5.44 µM) | 2 µg/mL (≈ 5.44 µM) | 
6 | CO/N=C(\C(=O)N[C@@H]1C(=O)N2C(C(=O)O)=C(COC(C)=O)CS[C@H]12)c1csc(N)n1 [CEFOTAXIME] | 32 µg/mL (≈ 70.3 µM) | 8 µg/mL (≈ 17.6 µM) | 64 µg/mL (≈ 141 µM) | 16 µg/mL (≈ 35.1 µM) | ≤ 0.06 µg/mL | ≤ 0.06 µg/mL | Vmax (Hafnia alvei [7]): < 0.01 nmol/min/µg
7 | CO[C@@]1(NC(=O)C2SC(=C(C(N)=O)C(=O)O)S2)C(=O)N2C(C(=O)O)=C(CSc3nnnn3C)CS[C@@H]21 (stereo partly drawn) [CEFOTETAN] | 1 µg/mL (≈ 1.74 µM) | 1 µg/mL (≈ 1.74 µM) | 1 µg/mL (≈ 1.74 µM) | 1 µg/mL (≈ 1.74 µM) | 0.5 µg/mL (≈ 0.869 µM) | 0.5 µg/mL (≈ 0.869 µM) | 
8 | CO[C@@]1(NC(=O)Cc2cccs2)C(=O)N2C(C(=O)O)=C(COC(N)=O)CS[C@@H]21 [CEFOXITIN] | 4 µg/mL (≈ 9.36 µM) | 4 µg/mL (≈ 9.36 µM) | 4 µg/mL (≈ 9.36 µM) | 4 µg/mL (≈ 9.36 µM) | 2 µg/mL (≈ 4.68 µM) | 2 µg/mL (≈ 4.68 µM) | Vmax (Hafnia alvei [7]): < 0.002 nmol/min/µg
9 | CC(C)(O/N=C(\C(=O)N[C@@H]1C(=O)N2C(C(=O)[O-])=C(C[n+]3ccccc3)CS[C@H]12)c1csc(N)n1)C(=O)O [CEFTAZIDIME] | 256 µg/mL (≈ 468 µM) | 32 µg/mL (≈ 58.5 µM) | 512 µg/mL (≈ 937 µM) | 128 µg/mL (≈ 234 µM) | 0.25 µg/mL (≈ 0.457 µM) | 0.25 µg/mL (≈ 0.457 µM) | Vmax (Hafnia alvei [7]): < 0.025 nmol/min/µg; Km (Hafnia alvei [8]): 17 µM; Vmax/Km (Hafnia alvei [9]): < 0.01
10 | CO/N=C(\C(=O)N[C@@H]1C(=O)N2C(C(=O)O)=C(CSc3nc(=O)c(O)nn3C)CS[C@H]12)c1csc(N)n1 [CEFTRIAXONE] | 32 µg/mL (≈ 57.7 µM) | 16 µg/mL (≈ 28.9 µM) | 128 µg/mL (≈ 231 µM) | 32 µg/mL (≈ 57.7 µM) | 0.12 µg/mL (≈ 0.216 µM) | 0.12 µg/mL (≈ 0.216 µM) | 
11 | CO/N=C(\C(=O)N[C@@H]1C(=O)N2C(C(=O)O)=C(COC(N)=O)CS[C@H]12)c1ccco1 [CEFUROXIME] | > 512 µg/mL | 128 µg/mL (≈ 302 µM) | > 512 µg/mL | 128 µg/mL (≈ 302 µM) | 1 µg/mL (≈ 2.36 µM) | 1 µg/mL (≈ 2.36 µM) | 
12 | CC(=O)OCC1=C(C(=O)O)N2C(=O)[C@@H](NC(=O)Cc3cccs3)[C@H]2SC1 [CEPHALOTHIN] | > 512 µg/mL | > 512 µg/mL | > 512 µg/mL | > 512 µg/mL | 2 µg/mL (≈ 5.04 µM) | 2 µg/mL (≈ 5.04 µM) | 
13 | Cc1onc(-c2ccccc2Cl)c1C(=O)N[C@@H]1C(=O)N2[C@@H]1SC(C)(C)[C@@H]2C(=O)O [CLOXACILLIN] |  |  |  |  |  |  | IC50 (Beta-lactamase ACC-4): 26 nM
14 | CCN1CCN(C(=O)N[C@@H](C(=O)N[C@@H]2C(=O)N3[C@@H]2SC(C)(C)[C@@H]3C(=O)O)c2ccccc2)C(=O)C1=O [PIPERACILLIN] | 32 µg/mL (≈ 61.8 µM) | 64 µg/mL (≈ 124 µM) | 128 µg/mL (≈ 247 µM) | 256 µg/mL (≈ 495 µM) | 0.5 µg/mL (≈ 0.966 µM) | 0.5 µg/mL (≈ 0.966 µM) | Vmax (Hafnia alvei [7]): 0.17 nmol/min/µg; Km (Hafnia alvei [8]): 1.4 µM; Vmax/Km (Hafnia alvei [9]): 0.12
15 | B1 |  |  |  |  |  |  | kcat/Km [10]: 3.2 s⁻¹ µM⁻¹; kcat/Km [11]: 0.1 s⁻¹ µM⁻¹; kcat/Km [12]: 0.16 s⁻¹ µM⁻¹; kcat/Km [13]: 0.12 s⁻¹ µM⁻¹; kcat/Km [14]: 0.29 s⁻¹ µM⁻¹; kcat/Km [15]: 0.002 s⁻¹ µM⁻¹; Km [16]: 30 µM; kcat [16]: 96 s⁻¹; Km [17]: 15 µM; kcat [17]: 1.5 s⁻¹; Km [18]: 3.8 µM; kcat [18]: 0.59 s⁻¹; Km [19]: 1.1 µM; kcat [19]: 0.13 s⁻¹; Km [20]: 9.4 µM; kcat [20]: 2.7 s⁻¹; Km [21]: 73 µM; kcat [21]: 0.14 s⁻¹; kcat [22]: < 0.01 s⁻¹
